Results from ChEMBL document CHEMBL4152234, “Aminobenzothiazole derivatives stabilize the thermolabile p53 cancer mutant Y220C and show anticancer activity in p53-Y220C cell lines” (Eur J Med Chem, 2018).
The source made the active and inactive calls. The rule behind the calls is not given here.

Columns and labels:
[1] = tested on: Cellular tumor antigen p53 (Homo sapiens), P04637 [Y220C]; experiment: Activation of p53 Y220C mutant in human NUGC3 cells assessed as change in CDK4 mRNA level at 60 uM after 18 hrs by RT-PCR method relative to control; format: cell-based
Outline: (§1)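 p53 signalling qPCR array covering 84 genes. Cells were exposed for 18 h, with 0.5% DMSO in both compound and control samples. Total RNA was extracted and purified. Fold-changes were calculated by ΔΔCt using β2-microglobulin (B2M) as the housekeeping gene. Two independent biological replicates were run per cell line.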

[2] = target: T1, Cellular tumor antigen p53 (Homo sapiens, UniProt P04637); experiment: Activation of p53 in human NUGC4 cells assessed as change in PCNA mRNA level at 60 uM after 18 hrs by RT-PCR method relative to control; format: cell-based; details: read-out: FC
[3] = tested on: Cellular tumor antigen p53 (Homo sapiens), P04637 [Y220C]; experiment: Activation of p53 Y220C mutant in human NUGC3 cells assessed as change in GML mRNA level at 60 uM after 18 hrs by RT-PCR method relative to control; format: cell-based; outline: as §1
[4] = target: T1, Cellular tumor antigen p53; experiment: Activation of p53 in human NUGC4 cells assessed as change in HK2 mRNA level at 60 uM after 18 hrs by RT-PCR method relative to control; format: cell-based; details: read-out: FC
Outline: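 p53 signaling qPCR array of 84 p53-pathway genes. Cells were treated in 6-well plates for 18 h with 0.5% DMSO in compound and control samples. Total RNA was extracted and fold-changes were obtained by the ΔΔCt method against untreated control, with β2-microglobulin (B2M) as housekeeping gene. Two independent biological replicates per cell line.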

[5] = target: T1, Cellular tumor antigen p53; experiment: Activation of p53 in human NUGC4 cells assessed as change in RB1 mRNA level at 60 uM after 18 hrs by RT-PCR method relative to control; format: cell-based; details: read-out: FC
[6] = target: T1, Cellular tumor antigen p53; experiment: Activation of p53 in human NUGC4 cells assessed as change in ATM mRNA level at 60 uM after 18 hrs by RT-PCR method relative to control; format: cell-based; details: read-out: FC
Outline: (§2)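 p53 signalling qPCR array covering 84 p53 pathway genes. Cells were exposed for 18 h, and compound and control wells both held 0.5% DMSO. Total RNA was extracted and purified. Fold-changes were calculated by the ΔΔCt method against the untreated sample, with β2-microglobulin (B2M) as the housekeeping gene. Each cell line was run in two independent biological replicates.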

[7] = Solubility of the compound in water; format: physicochemical; details: buffer
[8] = tested on: Cellular tumor antigen p53 (Homo sapiens), P04637 [Y220C]; experiment: Activation of p53 Y220C mutant in human NUGC3 cells assessed as change in FADD mRNA level at 60 uM after 18 hrs by RT-PCR method relative to control; format: cell-based; outline: as §1
[9] = tested on: Cellular tumor antigen p53 (Homo sapiens), P04637 [Y220C]; experiment: Activation of p53 Y220C mutant in human NUGC3 cells assessed as change in F0X03 mRNA level at 60 uM after 18 hrs by RT-PCR method relative to control; format: cell-based; outline: as §1
[10] = tested on: Cellular tumor antigen p53 (Homo sapiens), P04637 [Y220C]; experiment: Activation of p53 Y220C mutant in human NUGC3 cells assessed as change in EGR1 mRNA level at 60 uM after 18 hrs by RT-PCR method relative to control; format: cell-based; outline: as §1
[11] = tested on: Cellular tumor antigen p53 (Homo sapiens), P04637 [Y220C]; experiment: Activation of p53 Y220C mutant in human NUGC3 cells assessed as change in CASP2 mRNA level at 60 uM after 18 hrs by RT-PCR method relative to control; format: cell-based; outline: as §1
[12] = tested on: Cellular tumor antigen p53 (Homo sapiens), P04637 [Y220C]; experiment: Activation of p53 Y220C mutant in human NUGC3 cells assessed as change in TADA3 mRNA level at 60 uM after 18 hrs by RT-PCR method relative to control; format: cell-based; outline: as §2
[13] = tested on: Cellular tumor antigen p53 (Homo sapiens), P04637 [Y220C]; experiment: Activation of p53 Y220C mutant in human NUGC3 cells assessed as change in PTEN mRNA level at 60 uM after 18 hrs by RT-PCR method relative to control; format: cell-based; outline: as §2
[14] = target: T1, Cellular tumor antigen p53; experiment: Activation of p53 in human NUGC4 cells assessed as change in TNFRSF10B mRNA level at 60 uM after 18 hrs by RT-PCR method relative to control; format: cell-based; details: read-out: FC
[15] = tested on: Cellular tumor antigen p53 (Homo sapiens), P04637 [Y220C]; experiment: Activation of p53 Y220C mutant in human HuH7 cells assessed as increase in NOXA mRNA level at 30 uM after 18 hrs by RT-PCR method; format: cell-based
Outline: (§3)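 Real-time PCR. Cells were treated for 18 h, with 0.5% DMSO in both compound and control samples. Relative mRNA levels were quantified by the ΔΔCt method as fold-change against the untreated sample. Each sample was measured in triplicate, and data are given as mean ± SEM with an unpaired t-test.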

[16] = tested on: Cellular tumor antigen p53 (Homo sapiens), P04637 [Y220C]; experiment: Activation of p53 Y220C mutant in human NUGC3 cells assessed as change in PIDD1 mRNA level at 60 uM after 18 hrs by RT-PCR method relative to control; format: cell-based; outline: as §2
[17] = tested on: Cellular tumor antigen p53 (Homo sapiens), P04637 [Y220C]; experiment: Activation of p53 Y220C mutant in human HuH7 cells assessed as increase in Bax mRNA level at 30 uM after 18 hrs by RT-PCR method; format: cell-based; outline: as §3
[18] = target: T1, Cellular tumor antigen p53; experiment: Activation of p53 in human NUGC4 cells assessed as change in TP53AIP1 mRNA level at 60 uM after 18 hrs by RT-PCR method relative to control; format: cell-based; details: read-out: FC
[19] = tested on: Cellular tumor antigen p53 (Homo sapiens), P04637 [Y220C]; experiment: Activation of p53 Y220C mutant in human NUGC3 cells assessed as change in IL6 mRNA level at 60 uM after 18 hrs by RT-PCR method relative to control; format: cell-based; outline: as §2
[20] = target: T1, Cellular tumor antigen p53; experiment: Activation of p53 in human NUGC4 cells assessed as change in PRKCA mRNA level at 60 uM after 18 hrs by RT-PCR method relative to control; format: cell-based; details: read-out: FC
[21] = target: T1, Cellular tumor antigen p53; experiment: Activation of p53 in human NUGC4 cells assessed as change in TNFRSF10D mRNA level at 60 uM after 18 hrs by RT-PCR method relative to control; format: cell-based; details: read-out: FC
[22] = tested on: Cellular tumor antigen p53 (Homo sapiens), P04637 [Y220C]; experiment: Activation of p53 Y220C mutant in human NUGC3 cells assessed as change in NFKB1 mRNA level at 60 uM after 18 hrs by RT-PCR method relative to control; format: cell-based; outline: as §2
[23] = tested on: Cellular tumor antigen p53 (Homo sapiens), P04637 [Y220C]; experiment: Activation of p53 Y220C mutant in human NUGC3 cells assessed as change in RELA mRNA level at 60 uM after 18 hrs by RT-PCR method relative to control; format: cell-based; outline: as §2
SW1088 = experiment: Antiproliferative activity against human SW1088 cells harboring p53 R273C mutant assessed as cell viability at <40 uM after 72 hrs by CellTiter-Glo assay relative to control
[24] = tested on: Cellular tumor antigen p53 (Homo sapiens), P04637 [Y220C]; experiment: Activation of p53 Y220C mutant in human NUGC3 cells assessed as change in PTTG1 mRNA level at 60 uM after 18 hrs by RT-PCR method relative to control; format: cell-based; outline: as §2
[25] = tested on: Cellular tumor antigen p53 (Homo sapiens), P04637 [Y220C]; experiment: Activation of p53 Y220C mutant in human NUGC3 cells assessed as change in CHEK1 mRNA level at 60 uM after 18 hrs by RT-PCR method relative to control; format: cell-based; outline: as §1
[26] = tested on: Cellular tumor antigen p53 (Homo sapiens), P04637 [Y220C]; experiment: Activation of p53 Y220C mutant in human HuH7 cells assessed as increase in p21 mRNA level at 30 uM after 18 hrs by RT-PCR method; format: cell-based; outline: as §3
[27] = tested on: Cellular tumor antigen p53 (Homo sapiens), P04637 [Y220C]; experiment: Activation of p53 Y220C mutant in human NUGC3 cells assessed as change in BAX mRNA level at 60 uM after 18 hrs by RT-PCR method relative to control; format: cell-based; outline: as §1

CCNC(=O)c1c(O)c(I)c(-n2cccc2)c2sc(N(CC)CC)nc12
fold change (FC) [1]: 1.3 | fold induction at 60 µM [2]: 0.6 | fold change (FC) [3]: 3.1 | fold induction at 60 µM [4]: 0.8 | fold induction at 60 µM [5]: 0.8 | fold induction at 60 µM [6]: 1 | solubility [7]: Insoluble | fold change (FC) [8]: 0.4 | fold change (FC) [9]: 2 | fold change (FC) [10]: 1 | fold change (FC) [11]: 1.1 | fold change (FC) [12]: 0.8 | fold change (FC) [13]: 1.1 | fold induction at 60 µM [14]: 1.2 | Activity [15]: Active | fold change (FC) [16]: 1.2 | Activity [17]: Active | fold induction at 60 µM [18]: 1 | fold change (FC) [19]: 6.4 | fold induction at 60 µM [20]: 1 | fold induction at 60 µM [21]: 1 | fold change (FC) [22]: 1.5 | fold change (FC) [23]: 1.1 | Activity (SW1088): >80% | fold change (FC) [24]: 1.5 | fold change (FC) [25]: 1.2 | Activity [26]: Active | fold change (FC) [27]: 1.1
